Assay outcomes deposited in PubChem by several laboratories.
Compounds with a hit are over-represented: about 1.3% of the library has one in this group of screens.
STK33 inh – blocks human STK33 kinase activity | Q9BYT3 | purified STK33, MBP phosphorylation, ADP-Glo luminescence | inhibition, % at 10 µM | 320,000 compounds, 0.073% hits | AID 2661;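 active = inhibition at or above 25%, using the most active replicate where run in duplicate; inactive = inhibition below 25%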
GSK3 alpha inh – inhibitors of human GSK-3 alpha kinase; P49840; ADP-Glo luminescence, 60 min; inhibition, % at 10 µM; 320,000 compounds, 0.1% hits;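 active = more than half of replicates show inhibition above 20%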;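 also: GST-tagged GSK-3 alpha with peptide substrate and 25 µM ATP; 0% = DMSO neutral wells and 100% = GW8510 positive control wells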
Target sequence (P49840 whole entry, looked up): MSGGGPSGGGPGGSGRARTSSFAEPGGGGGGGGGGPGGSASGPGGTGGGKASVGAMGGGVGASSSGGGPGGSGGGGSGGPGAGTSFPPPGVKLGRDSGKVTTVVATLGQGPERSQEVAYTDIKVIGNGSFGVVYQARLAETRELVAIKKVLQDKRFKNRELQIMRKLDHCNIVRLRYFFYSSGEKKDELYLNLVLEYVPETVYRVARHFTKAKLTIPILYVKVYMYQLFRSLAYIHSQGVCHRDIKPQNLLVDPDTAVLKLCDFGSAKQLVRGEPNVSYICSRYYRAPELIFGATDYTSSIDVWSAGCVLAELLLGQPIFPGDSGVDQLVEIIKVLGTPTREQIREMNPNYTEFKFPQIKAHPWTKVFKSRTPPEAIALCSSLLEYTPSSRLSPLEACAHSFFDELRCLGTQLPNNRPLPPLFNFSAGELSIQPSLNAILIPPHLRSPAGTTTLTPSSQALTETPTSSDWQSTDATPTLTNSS
TAG inh – inhibitors of triacylglycerol accumulation | H9c2 cells, Nile Red lipid (TAG) fluorescence; cells loaded with 200 µM oleic acid | inhibition, % at 12.5 µM | 230,000 compounds, 0.66% hits;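 active = pattern-corrected inhibition of lipid staining of at least 50% with the nuclear-stain viability signal not falling by more than 50%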;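 also: 0% = DMSO wells and 100% = triacsin C control wells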
GSK3B inh – human GSK3beta kinase inhibition; 300,000 compounds, 0.038% hits; activity score (negative = inhibition), % at 10 µM; P49841; GST-GSK3beta kinase, ADP-Glo luminescence, 60 min; hits give low values;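 active = more than half of replicate wells score below -50%, meaning over 50% inhibition versus plate controls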;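 also: 0% = median DMSO wells and -100% = median GW8510 positive control wells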
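test system = GST-tagged human GSK3beta kinase, cell-free | reagent = 25 µM ATP with peptide substrate | dosing = one dose of 10 µM per compound | schedule = 60 min reaction, RT | detection = luminescent ADP-Glo measurement of ADP formed | control set = DMSO neutral wells and GW8510 at 20 µM as positive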
Hep lipid drop – hepatic lipid droplet formation modulation | AML12 mouse hepatocytes, oleate lipid droplets, BODIPY imaging | inhibition, % at 6.5 µM | 240,000 compounds, 0.4% hits | AID 1656;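 active = lipid droplet intensity inhibited by at least 50%, with more than 500 cells counted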
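Assay system: AML12 hepatocytes (mouse); Probe or stimulus: oleic acid at 100 µM to induce lipid droplet formation; Dosing: compound at 6.5 µM only; Schedule: compound with oleate, overnight; Detection: fluorescence imaging, 20x objective, two fields per well; Measure: % inhibition of lipid droplet signal.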
LANA-H2B inh – blocks KSHV LANA binding to histone H2A/H2B; Q9QR71; cell-free LANA-H2A/H2B peptide, fluorescence polarization; inhibition, % (test concentration not listed); 320,000 compounds, 0.6% hits; AID 2629; in the data active = inhibition mostly above about 10%, no sharp cut-off; inactive = mostly below about 6.7%
TAG conf – confirmation of triacylglycerol accumulation inhibitors; shares compounds with TAG inh; 990 compounds, 71% hits; inhibition, % at 12.5 µM; AID 651629; H9c2 lipid accumulation, Nile Red fluorescence; cells loaded with 200 µM oleic acid;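 active = mean inhibition across replicates of 40% or more; inactive = mean inhibition below 40%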;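 also: plate controls were DMSO only wells for no effect and Triacsin C treated wells for full effect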
* hit, by the source's call; x = not tested or not shown.

SMILES	STK33 inh	GSK3 alpha inh	TAG inh	GSK3B inh	Hep lipid drop	LANA-H2B inh	TAG conf
CCOc1cc(CNc2ccc3c(c2)OCCO3)cc(Br)c1OCC	0.2	0.8	52.8*	1.9	x	0.1	53.4*
COc1ccc(-c2csc(NC(=O)CC(C)C)n2)cc1	0.4	0.7	65.5*	x	-16.9	-2.9	31.7
CC(C)[C@H](NC(=O)[C@@H]1Cc2ccccc2CN1C(=O)OC(C)(C)C)C(=O)NC1CCCC1	4.7	7.7	x	2.4	-1.7	-6.1	x
Nc1ccc(Nc2ccncc2[N+](=O)[O-])cc1	2.7	6.4	x	-3.6	-1.1	0.9	x
CC(C)(C)NC(=O)C(c1ccccc1)N(Cc1cccs1)C(=O)c1csnn1 (centres undefined)	-1.0	1.1	9.9	2.5	-5.7	-2.6	x
CCOC(=O)C1CCN(C(=O)c2ccccc2NS(=O)(=O)c2cc(C)ccc2C)CC1	0.7	-1.1	x	1.5	-12.8	0.7	x
Cc1ccc(C(=O)C(OC(=O)CN2C(=O)c3ccccc3C2=O)c2ccccc2)cc1 (centres undefined)	-2.0	-1.4	x	-0.7	x	7.6	x
COc1cc(OC)c(-c2nn3c(-c4ccco4)nnc3s2)cc1OC	x	x	53.6*	x	x	x	38.2
CCOC(=O)C(C)Oc1cccc2c(=O)n(CC(=O)NCc3ccc4c(c3)OCO4)ccc12 (centres undefined)	-3.2	-0.8	53.7*	1.0	x	3.3	54.7*
COc1ccc([C@@H]2COc3c(ccc4c3C=CC(C)(C)O4)C2)c(OC)c1	0.0	-0.8	x	1.2	x	5.8	x
CCCc1cc(=O)[nH]c(SCC(=O)N2CC3(C)CC2CC(C)(C)C3)n1 (centres undefined)	-3.2	-0.3	-12.1	x	x	2.7	x
Cc1cccc(N(CC(=O)NC2CCCC2)C(=O)c2cc3cc4cccc(C)c4nc3s2)c1C	-3.0	-1.7	x	1.9	x	-3.3	x
O=[N+]([O-])c1ccc(-c2ccc(/C=N/Nc3nc(N4CCCC4)nc(N4CCCC4)n3)o2)cc1	-0.4	-1.5	18.4	-2.5	0.2	6.1	x
O=[N+]([O-])c1ccc(Nc2ccccc2)c2nonc12	1.2	10.4	x	-9.5	-30.1	1.2	x
CCCCCCCC[n+]1cccc(C(=O)N(CC)CC)c1	0.4	x	x	-4.4	1.9	0.8	x
CCN(C(=O)COC(=O)c1cc(-c2ccccc2)nc2c1c(C)nn2-c1ccc(C)cc1)C1CCS(=O)(=O)C1 (centres undefined)	-1.1	x	55.5*	-0.9	26.7	-3.0	68.7*
CC(C)c1ccc2c(c1)C(c1ccc(N3CCOCC3)cc1)=NNC(c1cccs1)=N2	0.4	0.9	52.3*	1.7	x	-5.1	28.9
CCn1cc(Cl)c(C(=O)N2N=C(c3ccc4ccccc4c3)CC2c2ccccc2O)n1 (centres undefined)	0.9	-0.8	19.2	2.1	36.5	-1.9	x
CN1CCN(C(=O)c2ccc(Cc3cn(C)c4ccccc34)nc2)CC1	x	x	53.7*	x	x	x	-0.2
Nc1c(C(=O)NC2CCCC2)c2nc3ccccc3nc2n1/N=C/c1cccnc1	-1.1	-2.3	68.5*	-0.3	x	-2.8	72.5*
O=C(/C=C/c1ccc(OCCCF)cc1)NCc1ccc(Cl)c(Cl)c1	-1.7	0.4	62.4*	2.8	x	-1.8	51.8*
CC1CC2(C)Oc3ccccc3CC2C(C)C1CNCCCN(C)C (centres undefined)	2.9	5.0	82.2*	3.6	-11.0	-3.9	44.2*
CCOC(=O)c1ccc(NC(=S)N2CCN(c3ccc(N4CCOCC4)nn3)CC2)cc1	-2.6	-5.9	x	-0.9	9.5	-6.3	x
CCOc1ccc(CC2c3cc(OCC)c(OCC)cc3CCN2C(=O)c2cc(OC)c(OC)c(OC)c2)cc1OCC (centres undefined)	-2.9	-3.1	61.9*	-1.2	x	-6.1	36.0
NC(Cc1ccc(Cl)cc1)c1csc(NC(=O)NCCc2ccccc2)n1 (centres undefined)	x	x	73.6*	x	x	x	42.0*
SMILES	STK33 inh	GSK3 alpha inh	TAG inh	GSK3B inh	Hep lipid drop	LANA-H2B inh	TAG conf
COc1ccc(-c2cc3nc(-c4ccccc4)cc(N4CCN(C(=O)c5ccccc5)CC4)n3n2)cc1	x	x	52.3*	x	x	x	41.7*
Clc1ccc(Cc2nc(-c3cccnc3)no2)cc1	-0.6	1.1	x	-0.1	x	-1.9	x
Nc1nn(S(=O)(=O)c2cccc3nsnc23)cc1-c1ccc(Br)cc1	-2.9	-4.0	-11.5	-0.6	-11.0	2.9	x
CCn1cc(C(=O)O)c(=O)c2cc(F)c(N3CCN(C(=S)NC(=O)c4ccccc4F)CC3)cc21	-2.4	-1.2	-0.3	2.3	-10.9	1.4	x
CCCCNC(=O)COC(=O)c1cc(C)oc1C	0.3	-2.5	5.9	2.5	-11.6	2.0	x
CCC(C)(C)NC(=O)C(c1ccc(OC)cc1)N(Cc1ccco1)C(=O)CCC(=O)Nc1cc(C)on1 (centres undefined)	-1.1	-2.2	69.8*	0.2	-6.2	-3.9	56.8*
CSc1ccc(CNC2CC2)cc1	0.0	-1.7	x	0.3	x	-2.1	x
Cc1[nH]c2ccccc2c1C(c1ccccn1)N1CCC(C)CC1 (centres undefined)	7.6	0.9	51.4*	2.0	x	3.6	55.2*
COc1cccc(Nc2nc(C(N)Cc3ccc(C(F)(F)F)cc3)cs2)n1 (centres undefined)	x	x	71.5*	x	x	x	37.1
COc1ccc(C2NCCc3c2[nH]c2ccccc32)cc1CSc1nc2ccccc2s1 (centres undefined)	-1.7	0.2	56.9*	1.3	-12.3	-0.5	51.0*
CCN(CC)CCn1c(SCC(=O)Nc2cccc(OC)c2)nc2c(sc3ccccc32)c1=O	-1.0	-3.1	51.6*	0.5	-19.4	2.5	53.6*
O=C(C[C@H]1C[C@H](C(=O)N2CCOCC2)[C@@]2(CCC3CCCC3)c3[nH]c4cc(-c5ccco5)ccc4c3CCN2C1=O)NCC12CC3CC(CC(C3)C1)C2	x	x	61.6*	x	x	x	76.6*
CS(=O)(=O)N(CC(=O)NCC1CCCO1)c1cc(Cl)c(Cl)cc1Cl (centres undefined)	-0.9	-3.4	-9.7	3.0	-14.6	7.1	x
O=C(COC(=O)C12CC3CC(CC(O)(C3)C1)C2)NC(=O)NCc1ccco1	-1.2	2.9	x	-1.7	x	7.1	x
Cc1ccc(Cc2nnc(SCC(=O)Nc3ccccc3)n(N)c2=O)cc1	-1.0	-1.2	51.9*	-1.4	x	3.5	62.1*
c1ccc(-c2cc(-c3ccncc3)nc3ccc4ccccc4c23)cc1	-0.2	-3.3	x	-0.5	12.0	-4.4	x
Cc1cccc(CSc2nc3nc(C)cc(C)n3n2)c1	0.8	0.7	x	2.3	-11.8	0.3	x
Cc1cc(C(=O)COC(=O)c2ccc([N+](=O)[O-])o2)c(C)n1CC1CCCO1 (centres undefined)	-1.1	-2.2	71.7*	x	-13.3	-1.6	53.5*
O=C(NC1CCS(=O)(=O)C1)c1cc2c(=O)n3ccccc3nc2n1Cc1ccccc1 (centres undefined)	x	x	12.7	x	x	x	x
